Substitutions are numbered along the chain they refer to.
Columns and labels:
[1] = target: T1, Nonstructural protein 5A (Hepatitis C virus) (UniProt Q5L478); test: Inhibition of HCV GT1a NS5A assessed as suppression of replicon RNA level by real-time PCR analysis; details: Hepatitis C virus subtype 1a
T1 sequence (whole entry): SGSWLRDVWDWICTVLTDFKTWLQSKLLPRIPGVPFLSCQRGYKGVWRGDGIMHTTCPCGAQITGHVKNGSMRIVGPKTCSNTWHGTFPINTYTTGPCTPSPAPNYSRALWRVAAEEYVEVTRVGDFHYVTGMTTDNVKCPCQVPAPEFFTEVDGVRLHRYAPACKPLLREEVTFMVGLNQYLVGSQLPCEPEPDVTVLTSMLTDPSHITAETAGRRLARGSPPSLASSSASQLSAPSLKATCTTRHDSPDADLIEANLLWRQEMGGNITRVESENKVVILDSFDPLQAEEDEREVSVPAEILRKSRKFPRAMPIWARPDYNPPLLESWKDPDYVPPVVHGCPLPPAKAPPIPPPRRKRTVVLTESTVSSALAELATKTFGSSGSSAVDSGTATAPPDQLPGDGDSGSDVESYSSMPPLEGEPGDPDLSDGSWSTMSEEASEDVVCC

[2] = target: T1, Nonstructural protein 5A (Hepatitis C virus); test: Inhibition of HCV GT2b NS5A assessed as suppression of replicon RNA level by real-time PCR analysis; details: Hepatitis C virus subtype 2b
Outline: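 GT2b replicon, which carries the naturally occurring NS5A 31M resistance-associated variant; potency given as EC90 in nM.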

[3] = target: T1, Nonstructural protein 5A (Hepatitis C virus); test: Inhibition of HCV GT3a NS5A assessed as suppression of replicon RNA level by real-time PCR analysis; details: Hepatitis C virus subtype 3a
[4] = tested on: T2, Nonstructural protein 5A (Hepatitis C virus), Q5L478 [Y93H]; test: Inhibition of HCV GT1a NS5A Y93H mutant assessed as suppression of replicon RNA level by real-time PCR analysis; details: Hepatitis C virus subtype 1a
T2 sequence (whole entry): T1 sequence (whole entry) with Y93H

[5] = target: T1, Nonstructural protein 5A (Hepatitis C virus); test: Inhibition of HCV GT1b NS5A assessed as suppression of replicon RNA level by real-time PCR analysis; details: Hepatitis C virus subtype 1b
[6] = tested on: Nonstructural protein 5A (Hepatitis C virus), Q5L478 [UNDEFINED MUTATION]; test: Inhibition of HCV GT1a NS5A L31V mutant assessed as suppression of replicon RNA level by real-time PCR analysis; details: Hepatitis C virus subtype 1a

SMILES | EC90 [1] | EC90 [2] | EC90 [3] | EC90 [4] | EC90 [5] | EC90 [6]
COC(=O)N[C@H](C(=O)N1C[C@H](F)C[C@H]1c1ncc(-c2cc(F)c3c(c2)OC(c2ccc(OC(F)(F)F)cc2)n2c-3cc3cc(-c4cnc([C@@H]5C[C@@H](F)CN5C(=O)[C@@H](NC(=O)OC)C(C)C)[nH]4)ccc32)[nH]1)C(C)C (stereo not given in full) | 0.01 nM | 35 nM | 1 nM | 0.2 nM | – | –
COC(=O)N[C@H](C(=O)N1CCC[C@H]1c1ncc(-c2ccc3c(c2)OCn2c-3cc3c(F)c(-c4cnc([C@@H]5CCCN5C(=O)[C@@H](NC(=O)OC)C(C)C)[nH]4)ccc32)[nH]1)C(C)C | > 0.8 nM | – | – | – | > 0.5 nM | –
COC(=O)N[C@H](C(=O)N1CCC[C@H]1c1ncc(-c2ccc3c(c2)OC(c2cccc(OC(C)C)c2)n2c-3cc3cc(-c4cnc([C@@H]5CCCN5C(=O)[C@@H](NC(=O)OC)C(C)C)[nH]4)ccc32)[nH]1)C(C)C (stereo not given in full) | 0.01 nM | 145 nM | 0.08 nM | 34 nM | – | 0.5 nM
COC(=O)N[C@H](C(=O)N1CCC[C@H]1c1ncc(-c2cc(F)c3c(c2)OC(c2cc(OC)cc(OC)c2)n2c-3cc3cc(-c4cnc([C@@H]5CCCN5C(=O)[C@@H](NC(=O)OC)C(C)C)[nH]4)ccc32)[nH]1)C(C)C (stereo not given in full) | 0.004 nM | 0.6 nM | 0.06 nM | 3 nM | – | 0.1 nM
CCOc1cccc(C2Oc3cc(-c4cnc([C@@H]5CCCN5C(=O)[C@@H](NC(=O)OC)C(C)C)[nH]4)cc(F)c3-c3cc4cc(-c5cnc([C@@H]6CCCN6C(=O)[C@@H](NC(=O)OC)C(C)C)[nH]5)ccc4n32)c1 (stereo not given in full) | 0.01 nM | 8 nM | 0.02 nM | 2 nM | – | 0.2 nM
COC(=O)N[C@H](C(=O)N1C[C@H](F)C[C@H]1c1ncc(-c2cc(F)c3c(c2)OC(c2cccc(O[C@@H]4CCOC4)c2)n2c-3cc3cc(-c4cnc([C@@H]5C[C@@H](F)CN5C(=O)[C@@H](NC(=O)OC)C(C)C)[nH]4)ccc32)[nH]1)C(C)C (mixture of isomers) | 0.04 nM | 2 nM | 2 nM | 1 nM | – | 7 nM
COC(=O)N[C@H](C(=O)N1CCC[C@H]1c1ncc(-c2ccc3c(c2)OC(c2cc(OC)cc(OC)c2)n2c-3cc3cc(-c4cnc([C@@H]5CCCN5C(=O)[C@@H](NC(=O)OC)C(C)C)[nH]4)ccc32)[nH]1)C(C)C (stereo not given in full) | 0.004 nM | 11 nM | 0.08 nM | 8 nM | – | 0.3 nM
COC(=O)N[C@H](C(=O)N1CCC[C@H]1c1ncc(-c2ccc3c(c2)OC(c2ccc(OC)cc2)n2c-3cc3cc(-c4cnc([C@@H]5CCCN5C(=O)[C@@H](NC(=O)OC)C(C)C)[nH]4)ccc32)[nH]1)C(C)C (stereo not given in full) | 0.04 nM | 15 nM | – | 82 nM | – | –
COC(=O)N[C@H](C(=O)N1CCC[C@H]1c1ncc(-c2cc(F)c3c(c2)OC(c2cccc(OC(C)C)c2)n2c-3cc3cc(-c4cnc([C@@H]5CCCN5C(=O)[C@@H](NC(=O)OC)C(C)C)[nH]4)ccc32)[nH]1)C(C)C (stereo not given in full) | 0.01 nM | 18 nM | 0.05 nM | 6 nM | – | 0.2 nM
COC(=O)N[C@H](C(=O)N1CCC[C@H]1c1ncc(-c2ccc3c(c2)cc2n3C(c3ccc(OC(F)(F)F)cc3)Oc3cc(-c4cnc([C@@H]5C[C@@H](F)CN5C(=O)[C@@H](NC(=O)OC)C(C)C)[nH]4)cc(F)c3-2)[nH]1)C(C)C (stereo not given in full) | 0.03 nM | 13 nM | – | 0.3 nM | 0.008 nM | –
COC(=O)N[C@H](C(=O)N1CCC[C@H]1c1ncc(-c2ccc3c(c2)cc2n3C(c3cccc(OC(F)(F)F)c3)Oc3cc(-c4cnc([C@@H]5C[C@@H](F)CN5C(=O)[C@@H](NC(=O)OC)C(C)C)[nH]4)ccc3-2)[nH]1)C(C)C (stereo not given in full) | 0.02 nM | 48 nM | – | 1.7 nM | – | 1.8 nM
CCOc1cccc(C2Oc3cc(-c4cnc([C@@H]5C[C@@H](F)CN5C(=O)[C@@H](NC(=O)OC)C(C)C)[nH]4)cc(F)c3-c3cc4cc(-c5cnc([C@@H]6C[C@@H](F)CN6C(=O)[C@@H](NC(=O)OC)C(C)C)[nH]5)ccc4n32)c1 (stereo not given in full) | 0.01 nM | 69 nM | 0.6 nM | 0.2 nM | – | 3 nM
COC(=O)N[C@H](C(=O)N1CCC[C@H]1c1ncc(-c2ccc3c(c2)cc2n3C(c3cccc(OC(F)F)c3)Oc3cc(-c4cnc([C@@H]5C[C@@H](F)CN5C(=O)[C@@H](NC(=O)OC)C(C)C)[nH]4)cc(F)c3-2)[nH]1)C(C)C (stereo not given in full) | 0.002 nM | 22 nM | 0.2 nM | 0.3 nM | – | 0.7 nM
COC(=O)N[C@H](C(=O)N1C[C@H](F)C[C@H]1c1ncc(-c2cc(F)c3c(c2)OC(c2cccc(OC(C)C)c2)n2c-3cc3cc(-c4cnc([C@@H]5C[C@@H](F)CN5C(=O)[C@@H](NC(=O)OC)C(C)C)[nH]4)ccc32)[nH]1)C(C)C (stereo not given in full) | 0.01 nM | 122 nM | 1 nM | 0.1 nM | – | 4 nM
CCOc1cccc(C2Oc3cc(-c4cnc([C@@H]5CCCN5C(=O)[C@@H](NC(=O)OC)C(C)C)[nH]4)ccc3-c3cc4cc(-c5cnc([C@@H]6CCCN6C(=O)[C@@H](NC(=O)OC)C(C)C)[nH]5)ccc4n32)c1 (stereo not given in full) | 0.02 nM | 22 nM | 0.2 nM | 16 nM | – | 0.9 nM
COC(=O)N[C@H](C(=O)N1CCC[C@H]1c1ncc(-c2cc(F)c3c(c2)OC(c2ccc(OC)cc2)n2c-3cc3cc(-c4cnc([C@@H]5CCCN5C(=O)[C@@H](NC(=O)OC)C(C)C)[nH]4)ccc32)[nH]1)C(C)C (stereo not given in full) | 0.01 nM | 5 nM | – | 3 nM | – | 0.2 nM
COC(=O)N[C@H](C(=O)N1CCC[C@H]1c1ncc(-c2ccc3c(c2)OC(c2cc(Cl)cc(OC)c2)n2c-3cc3cc(-c4cnc([C@@H]5CCCN5C(=O)[C@@H](NC(=O)OC)C(C)C)[nH]4)ccc32)[nH]1)C(C)C (mixture of isomers) | 0.03 nM | 202 nM | 0.8 nM | 15 nM | – | 0.2 nM
COC(=O)N[C@H](C(=O)N1CCC[C@H]1c1ncc(-c2cc3c(c(-c4ccccc4)c2)-c2cc4cc(-c5cnc([C@@H]6CCCN6C(=O)[C@@H](NC(=O)OC)C(C)C)[nH]5)ccc4n2CO3)[nH]1)C(C)C | 1 nM | 108 nM | 47 nM | 250 nM | – | 1 nM
CCOc1cccc(C2Oc3cc(-c4cnc([C@@H]5C[C@@H](F)CN5C(=O)[C@@H](NC(=O)OC)C(C)C)[nH]4)cc(F)c3-c3cc4cc(-c5cnc([C@@H]6CCCN6C(=O)[C@@H](NC(=O)OC)C(C)C)[nH]5)ccc4n32)c1 (stereo not given in full) | 0.01 nM | 17 nM | 0.1 nM | 0.4 nM | – | –
COC(=O)N[C@H](C(=O)N1CCC[C@H]1c1ncc(-c2cc3c(c(C4CC4)c2)-c2cc4cc(-c5cnc([C@@H]6CCCN6C(=O)[C@@H](NC(=O)OC)C(C)C)[nH]5)ccc4n2CO3)[nH]1)C(C)C | 0.7 nM | 454 nM | 74 nM | 890 nM | – | 0.7 nM
COC(=O)N[C@H](C(=O)N1CCC[C@H]1c1ncc(-c2ccc3c(c2)cc2n3C(c3cccc(OC(C)C)c3)Oc3cc(-c4cnc([C@@H]5C[C@@H](F)CN5C(=O)[C@@H](NC(=O)OC)C(C)C)[nH]4)cc(F)c3-2)[nH]1)C(C)C (stereo not given in full) | 0.01 nM | 28 nM | 0.07 nM | 0.9 nM | – | 0.6 nM
